ChEMBL document CHEMBL4359886, “Imidazo[2,1-a]isoindole scaffold as an uncharted structure active on Leishmania donovani” (Eur J Med Chem, 2019)
Activity calls are given as the source filed them. The rule behind the calls is not given here.

What was measured:
[1] = Cytotoxicity against macrophage-differentiated human THP1 cells assessed as reduction in cell viability incubated for 72 hrs by MTT assay; format: cell-based; details: macrophage-differentiated THP-1 cells
How it was run: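 THP-1 cells (3×10^4 per well) were differentiated with PMA (20 ng/mL, 48 h), then kept 24 h in fresh RPMI-1640 with 10% hiFBS. They were exposed to increasing compound concentrations for 72 h at 37 °C, then read by MTT reduction. CC50 is the 50% reduction versus untreated controls. Three independent experiments in triplicate.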

[2] = Cytotoxicity against human MRC5 cells assessed as reduction in cell viability incubated for 72 hrs by MTT assay; format: cell-based
How it was run: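 MRC5-SV2 (SV40-transformed human lung fibroblasts) were grown in DMEM with 10% hiFBS at 37 °C, 5% CO₂. Cells were exposed to increasing compound concentrations for 72 h at 37 °C, followed by MTT reduction. CC50 is the concentration reducing proliferation by 50% versus untreated cells. Three independent experiments in triplicate.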

[3] = system: Leishmania donovani; test: Antileishmanial activity against Leishmania donovani MHOM/ET/67/HU3 amastigotes harboring luciferase reporter gene infected in macrophage-differentiated human THP1 cells incubated for 72 hrs by luminescence based assay; format: functional, organism-based; details: MHOM/ET/67/HU3, THP-1, 72 h
How it was run: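 THP-1 cells were differentiated with PMA (20 ng/mL, 48 h), then kept 24 h in fresh medium. They were infected 24 h at 35 °C with stationary luciferase-expressing promastigotes at a macrophage:parasite ratio of 1:10, and free parasites were washed off. Compounds were added at 0.62–40 μM for 72 h at 37 °C. Cells were lysed with 0.1% Triton X-100 and luminescence read. EC50 from three independent experiments in triplicate.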

[4] = Selectivity index, ratio of CC50 for macrophage-differentiated human THP1 cells to EC50 for Leishmania donovani MHOM/ET/67/HU3 amastigotes harboring luciferase reporter gene infected in macrophage-differentiated human THP1 cells; format: toxicity; details: macrophage-differentiated THP-1 cells, read-out: Ratio CC50/EC50
How it was run: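 CC50 came from PMA-differentiated THP-1 cells exposed to compound for 72 h at 37 °C and read by MTT reduction (three independent experiments, triplicate). This was divided by the EC50 against intracellular amastigotes, measured by luciferase luminescence after 72 h of treatment.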

[5] = system: Leishmania donovani; test: Induction of mitochondrial membrane depolarization in Leishmania donovani promastigotes at 30 uM incubated for 4 hrs by Rhodamine 123 dye-based flow cytometric assay; format: functional, organism-based
How it was run: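 Promastigotes at 20×10^6 cells/mL in serum-free, phenol-red-free RPMI 1640 were incubated with compound for 4 h. Rh123 (0.5 µg/mL) was added for 10 min, unbound probe was washed off, and intracellular accumulation was read by flow cytometry (ex 488/em 520 nm). Parasites given 10 mM KCN served as the dysfunctional-mitochondrion control.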

[6] = system: Leishmania donovani; test: Antileishmanial activity against Leishmania donovani promastigotes harboring 3-Luc gene assessed as decrease in intracellular ATP level using DMNEP-D-luciferin as substrate at 5 to 50 uM measured for 10 mins by luminescence based assay; format: functional, organism-based
How it was run: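 3-Luc promastigotes at 20×10^6 cells/mL in serum-free, phenol-red-free RPMI 1640 containing 50 µM DMNPE-D-luciferin. Once luminescence was stable, compound (5–50 µM) was added and luminescence of the live parasites followed in real time. Expressed as percent of untreated parasites. Parasites given 1.5 µM 1,4-naphthoquinone served as control.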

[7] = system: Leishmania donovani; test: Antileishmanial activity against Leishmania donovani promastigotes incubated for 72 hrs by MTT assay; format: functional, organism-based
How it was run: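 Promastigote proliferation was followed for 72 h in the presence of compound, then read by MTT reduction. EC50 is the concentration giving 50% inhibition of proliferation, from three independent experiments.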

[8] = system: Leishmania donovani; test: Antileishmanial activity against Leishmania donovani promastigotes harboring 3-Luc gene assessed as decrease in intracellular ATP level at 5 to 50 uM using DMNEP-D-luciferin as substrate pretreated for 4 hrs followed by substrate addition measured for 10 mins by luminescence based assay; format: functional, organism-based
How it was run: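 3-Luc promastigotes, which express cytoplasmic luciferase, at 20×10^6 cells/mL in serum-free, phenol-red-free RPMI 1640, incubated with 5, 10, 20, 30, 40 or 50 µM compound for 4 h at 26 °C. DMNPE-D-luciferin then added to 50 µM final, and luminescence recorded for 10 min. Values given as percent of untreated parasites. 1.5 µM 1,4-naphthoquinone used as respiratory-chain-inhibited control.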

[9] = system: Leishmania donovani; test: Induction of plasma membrane permeabilization in Leishmania donovani promastigotes by sytox green-based fluorescence assay; format: functional, organism-based
How it was run: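 Promastigotes at 20×10^6/mL in serum-free, phenol-red-free RPMI 1640 containing 1 µM SYTOX green received compound (10–50 µM tested). Fluorescence increase (ex 485/em 520 nm) was followed in real time. Triton X-100 (0.1% final) was then added to give full permeabilization, taken as 100%.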

[10] = system: Leishmania donovani; test: Antileishmanial activity against Leishmania donovani promastigotes incubated for 4 hrs by MTT assay; format: functional, organism-based
How it was run: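 L. donovani promastigotes at 20×10^6 cells/mL in RPMI 1640 without serum or phenol red were exposed to compound for 4 h at 26 °C. MTT was then added (0.5 mg/mL final) for 2 h, and formazan was solubilized with 0.5% SDS final. A595 was read. IC50 is the concentration inhibiting MTT reduction by 50%. Run in triplicate, repeated at least twice.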

[11] = system: Leishmania donovani; test: Induction of mitochondrial membrane depolarization in Leishmania donovani promastigotes assessed as swelling of mitochondrial cristae at EC70 incubated for 12 hrs by transmission electron microscopic method; format: functional, organism-based
[12] = system: Leishmania donovani; test: Induction of plasma membrane permeabilization in Leishmania donovani promastigotes assessed as formation of blebbings in plasma membrane at EC70 incubated for 12 hrs by transmission electron microscopic method; format: functional, organism-based

Compound | CC50 at 72 h [1] [µM] | CC50 at 72 h [2] [µM] | EC50 [3] [µM] | selectivity ratio [4] | Activity [5] | Activity [6] | EC50 [7] [µM] | Activity [8] | Activity [9] | IC50 [10] [µM] | Activity [11] | Activity [12]
C[C@@H]1[C@H](O)[C@@H](C)/C=C/C=C/C=C/C=C/C=C/C=C/C=C/[C@H](O[C@@H]2O[C@H](C)[C@@H](O)[C@H](N)[C@@H]2O)C[C@@H]2O[C@](O)(C[C@@H](O)C[C@@H](O)[C@H](O)CC[C@@H](O)C[C@@H](O)CC(=O)O[C@H]1C)C[C@H](O)[C@H]2C(=O)O [AMPHOTERICIN B] | 16 | 12 |  |  |  |  |  |  |  |  |  | 
OC1(Cc2ccccc2Cl)c2c(Cl)ccc(Cl)c2C2=NCCN21 (stereo not given) | 82 | 41 | 4.16 | 19.7 |  |  |  |  |  |  |  | 
OC1(Cc2ccc(Cl)cc2)c2c(Cl)ccc(Cl)c2C2=NCCN21 (stereo not given) | 68.7 | 33.8 | 2.62 | 26.2 | Active | Active | 13.3 | Active | Dose-dependent effect | 14.4 |  | 
OC1(Cc2ccc(Cl)cc2)c2ccccc2C2=NCCN21 (stereo not given) | 145 | 80 | 2.1 | 69.1 |  |  | 11.8 |  |  |  |  | 
OC1(Cc2ccccc2)c2ccccc2C2=NCCN21 (stereo not given) | > 200 | 182 | 27.8 |  |  |  |  |  |  |  |  | 
CSc1ccc(CC2(O)c3cc(Cl)c(Cl)cc3C3=NCCN32)cc1 (stereo not given) | 31.1 | 8.48 | 1 | 31.1 | Active | Active | 2.1 | Active | Dose-dependent effect | 7.3 | Active | Active
OC1(Cc2ccc(Cl)cc2)c2cc(Cl)c(Cl)cc2C2=NCCN21 (stereo not given) | 31.9 | 8.91 | 2.95 | 10.8 |  |  | 6.9 |  |  |  |  | 
CSc1ccc(CC2(O)c3c(Cl)ccc(Cl)c3C3=NCCN32)cc1 (stereo not given) | 84.4 | 77.4 | 6.65 | 12.7 |  |  |  |  |  |  |  | 
